# NPY1 pot ag: potentiates or activates human NPY-Y1 receptor; P25929; NPY-Y1 expressing cells, potentiator/agonist activation; activation, % at 3.6 µM; 220,000 compounds, 0.37% hits; AID 1304; in the data active means activation above about 33%, passing the limit was not always enough;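 further: cells stimulated with NPY at EC10 then isoproterenol at EC100; 0% = low agonist plus stimulus and 100% = saturating agonist plus stimulus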
# NPY2 pot ag: human NPY-Y2 potentiation or agonism, primary screen; cells expressing NPY-Y2, potentiator/agonist read-out; activation, % at 3.6 µM; 220,000 compounds, 0.45% hits; AID 1359; in the data active means activation above about 27%;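 further: cells stimulated with NPY near EC25 plus isoproterenol at EC100; 0% = vehicle plus submaximal agonist and 100% = vehicle plus saturating agonist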
# Target sequence (P49146 whole entry, looked up): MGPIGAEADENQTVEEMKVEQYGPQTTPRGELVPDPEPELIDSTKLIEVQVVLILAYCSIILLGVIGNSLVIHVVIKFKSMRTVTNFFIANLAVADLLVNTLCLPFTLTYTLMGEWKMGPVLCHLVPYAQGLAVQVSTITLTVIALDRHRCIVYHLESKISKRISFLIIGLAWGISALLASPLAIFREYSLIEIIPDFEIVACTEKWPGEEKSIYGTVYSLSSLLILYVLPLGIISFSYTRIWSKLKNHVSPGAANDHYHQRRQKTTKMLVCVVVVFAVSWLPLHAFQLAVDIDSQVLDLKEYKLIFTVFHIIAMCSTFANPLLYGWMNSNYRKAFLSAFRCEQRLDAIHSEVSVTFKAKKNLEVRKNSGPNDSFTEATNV
# NPY Y1 blocker: blocks the human neuropeptide Y Y1 receptor; 200,000 compounds, 1% hits; inhibition, % at 3.6 µM; HEK293-CNG Y1 cells, membrane potential fluorescence; NPY at EC95, then isoproterenol;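 active means inhibition above the campaign mean inhibition of all tested compounds plus 3 SD, cut at about 20% in these data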;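 further: 0% = DMSO wells given NPY plus isoproterenol and 100% = isoproterenol alone without NPY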
#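 Assay system: HEK293 Y1/CNG channel cell line; Doses: single compound dose of 3.6 µM, 0.4% DMSO; Timing: dye 3 h, compound 60 min room temperature, stimulation 45 min; Technique: Membrane-potential fluorescent dye readout; Measure: % inhibition of NPY effect.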
# RAM network inh: blocks the yeast RAM network; S. cerevisiae dse1pr::URA3 reporter, 5-FOA growth OD615, 2 d; analog-sensitive cbk1-as2 kinase mutant strain; inhibition, % at 50 µM; 190,000 compounds, 1.8% hits; AID 868;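 active means inhibition above a set limit, 3 SD over mean compound inhibition, cut at about 8.4% in these data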;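 further: 0% = DMSO-only wells with no growth and 100% = 10 µM 1-NA-PP1 full growth; inhibition rescues growth on 5-FOA so higher OD means more RAM inhibition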
# NPY Y2 blocker: blocks the human neuropeptide Y Y2 receptor; P49146; NPY-Y2 expressing cells, antagonist mode; inhibition, % at 2.7 µM; 140,000 compounds, 0.99% hits; in the data active means inhibition above about 17%;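 further: 0% = vehicle with agonist challenge and 100% = reference antagonist with challenge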
# WT yeast gro inh: growth inhibition of WT yeast, mitochondrial fusion screen; mitochondrial fusion phenotypic screen, WT strain; inhibition, % at 10 µM; 190,000 compounds, 2.1% hits; in the data active means inhibition above about 58%; tested in S. cerevisiae
# NPY1 antag ctr: human NPY-Y1 antagonism in NPY-Y2 counter-screen; inhibition, % at 3.6 µM; AID 1256; cell-based NPY-Y1 antagonism counterscreen; shares compounds with NPY Y2 blocker; 710 compounds, 19% hits; in the data active means inhibition above about 20%;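 further: cells challenged with NPY then isoproterenol with cAMP sensed through a CNG channel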
# NPY-Y2 ant conf: confirmation of human neuropeptide Y receptor Y2 antagonists. inhibition, % at 2.8 µM. shares compounds with NPY Y2 blocker. AID 1257. HEK293 NPY-Y2 CNG channel, membrane potential fluorescence. 710 compounds, 32% hits;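 active means mean inhibition of triplicate wells above the hit cutoff set in the primary screen, cut at about 17% in these data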;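 further: 0% = DMSO with NPY challenge and 100% = BIIE0246 high control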
# An asterisk follows results filed as active; . = no result given; ! = not confirmed by another sample. An excerpt weighted towards active compounds, which were near 4.9% of everything screened.
SMILES,NPY1 pot ag,NPY2 pot ag,NPY Y1 blocker,RAM network inh,NPY Y2 blocker,WT yeast gro inh,NPY1 antag ctr,NPY-Y2 ant conf
CCN1CCN(c2cc(C(C)C)nc3c(-c4ccccc4)c(C)nn23)CC1,16,9,.,.,.,.,.,.
CCCCNC(=O)CN1C(=O)C(CC)Oc2ccc(Cl)cc21 (configuration not stated),-28,-23,17,4,22*,1,7,7
CCCC(c1nnnn1C1CCCC1)N1CCN(c2ccccc2F)CC1 (configuration not stated),-3,-17,14,0,18*,-22,18,4
Cc1ccc2nc(Cl)c(CN(Cc3cccs3)C(=O)C3CC3)cc2c1,-39,-12,18,2,19*,21,15,12
O=C(O)c1ccccc1N/N=C/C1=C(N2CCOCC2)C(=C\c2ccccc2)/CC1,29,19,.,.,.,.,.,.
COc1ccc(C2=C(CN(C)C)C(c3ccccc3)c3ccccc3O2)cc1 (configuration not stated),-17,-21,23*!,1,18*!,43,25*,34*
COCCN(C(=O)Cn1nnc2ccccc21)C(C(=O)NC1CCCCC1)c1ccc(OC)cc1OC (configuration not stated),-95,-53,20,2,19*,-31,18,17
CC1(C)C(=O)OC(c2cc(Br)ccc2O)C(C)(C)C1=O (configuration not stated),24,14,-7,0,-2,17,.,.
Cc1ccc(CCNC(=O)c2cc(-c3ccncc3)nc3ccccc23)cc1,-4,-48,.,.,.,.,.,.
COc1ccc(/C=C(/NC(=O)c2ccccc2)c2nc3ccccc3[nH]2)cc1OC,7,-7,-4,-1,2,-2,.,.
Cc1ccc(C(=S)N2CCN(Cc3ccccc3)CC2)s1,9,7,-2,1,.,24,.,.
Cc1cc(Cl)ccc1NC(=S)NCc1cccs1,-7,3,2,0,6,12,.,.
Cc1ccc(C(CC(=O)NCc2ccco2)c2ccc(OC(C)C)cc2)cc1 (configuration not stated),14,-12,5,.,6,.,.,.
Cc1ccc(NC(=S)NCc2ccc3c(c2)OCO3)cc1C,-14,-25,12,-1,18*,61*,15,18*
O=C(O)CC1(CC(=O)Nc2ccc(F)cc2F)CCCCC1,5,3,.,.,.,.,.,.
CN1C(=O)NC2(O)C(=O)c3ccccc3C12O (configuration not stated),-18,-7,5,2,19*,8,-1,3
Nc1ccc(C(=O)OCC(=O)Nc2ccc3c(c2)OCO3)cc1[N+](=O)[O-],-21,-4,2,5,2,-2,.,.
N=c1c(C(=O)NCc2ccco2)cc2c(=O)n3ccccc3nc2n1Cc1ccccc1,5,2,8,1,24*,6,13,12
Clc1ccc(Oc2nc(N3CCOCC3)nc(N3CCOCC3)n2)c(C2CCCCC2)c1,1,12,-3,.,0,.,.,.
CCOc1ccc(C2=C(C=C(C#N)C#N)C(c3ccccc3)c3ccccc3O2)cc1 (configuration not stated),-18,6,6,6,0,37,.,.
COc1ccc(-c2cc3ccccc3[nH]2)cc1,24,18,.,.,.,.,.,.
CCc1cccc(CC)c1NC(=O)c1ccccc1CCc1ccccc1,-48,-6,2,4,19*,-1,28*,17
N#Cc1nc(COc2ccc(Cl)cc2)oc1N1CCCCCC1,-42,-19,12,2,17*,22,19,18*
O=C(NCCCCCCNC(=O)c1cccs1)c1cccs1,-5,0,0,1,.,5,.,.
Cc1cccc(CSC2=NCCN2C(=O)c2ccc(Br)o2)c1,-18,-17,13,1,20*,16,17,31*
COC(=O)c1cc(S(=O)(=O)Nc2ccsc2C(=O)OC)oc1C,10,-19,.,.,.,.,.,.
Cc1cccc(COCC(CC(C)C)N2CCN(C(=O)c3ccc(C(C)(C)C)cc3)CCC2=O)c1 (configuration not stated),-40,-5,10,2,19*,84*,17,11

# Bioassay records as filed in PubChem.
